In article PMC6467728 (Journal of medicinal chemistry, 2019):
Entries after “also recorded” stand apart in the source; their conditions may differ. Where two headings read alike, the source gives them in different places.

Key:
[1] = system: IP6K / IPMK activity (InsP7, InsP5, InsP6 levels) in HCT116 cells; type: cell-based, human
[2] = system: IP6K; conditions: prior report; cited from earlier work
[3] = system: IP6K activity (InsP levels) in HEK293 cells; assay: HPLC analysis of InsP5, InsP6 and InsP7 levels in HEK293 cells; type: cell-based; conditions: HEK293, 2.5 µM, 3.5 h
Procedure, shortened: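 HEK293 cells were labeled with [³H]inositol (20 µCi/ml), then treated 3.5 h with 2.5 µM test compound in DMSO (0.1% final) or vehicle. Cells were quenched with perchloric acid, and extracted [³H]InsP5, InsP6 and InsP7 were resolved by CarboPac HPLC. Values are means ± standard errors, n=3; one-way ANOVA (Dunnett) vs DMSO control.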

[4] = cited from earlier work
[5] = system: AKT activity in HCT116 cells; assay: AKT activity; type: cell-based, human; conditions: 3 h
Procedure, shortened: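 HCT116 cells, 1 day post-confluent, were exposed 3 h to 10 µM TNP, 2.5 µM test compound or DMSO vehicle (0.1% final). Cells were PBS-washed and lysed in cold Tris-HCl pH 7.4 buffer with 1% Triton X-100 plus protease-phosphatase inhibitors. Blots of 20 µg protein were probed for T308 p-AKT and total AKT. The p-AKT/total ratio was normalized to the gel sum; means ± standard errors, n=5, Dunnett ANOVA.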

[6] = system: AKT activity in 3T3-L1 preadipocytes; assay: AKT activity; type: cell-based; conditions: 3 h
Procedure, shortened: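 Lysates were made in ice-cold Tris-HCl pH 7.4/NaCl/1% Triton X-100 with protease-phosphatase inhibitors and cleared at 4 °C. Blots of 20 µg protein were probed for p-AKT T308 and total AKT. Ratios were normalized to the per-gel sum; n=3, Dunnett ANOVA vs DMSO.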

[7] = target: hIPMK (Homo sapiens, UniProt Q8NFU5); assay: hIPMK Adapta TR-FRET kinase assay; type: biochemical; conditions: for fold higher IC50 (reduction in inhibitory activity) against hIPMK compared to 2: relative to compound 2
Chain of hIPMK (Q8NFU5 whole entry): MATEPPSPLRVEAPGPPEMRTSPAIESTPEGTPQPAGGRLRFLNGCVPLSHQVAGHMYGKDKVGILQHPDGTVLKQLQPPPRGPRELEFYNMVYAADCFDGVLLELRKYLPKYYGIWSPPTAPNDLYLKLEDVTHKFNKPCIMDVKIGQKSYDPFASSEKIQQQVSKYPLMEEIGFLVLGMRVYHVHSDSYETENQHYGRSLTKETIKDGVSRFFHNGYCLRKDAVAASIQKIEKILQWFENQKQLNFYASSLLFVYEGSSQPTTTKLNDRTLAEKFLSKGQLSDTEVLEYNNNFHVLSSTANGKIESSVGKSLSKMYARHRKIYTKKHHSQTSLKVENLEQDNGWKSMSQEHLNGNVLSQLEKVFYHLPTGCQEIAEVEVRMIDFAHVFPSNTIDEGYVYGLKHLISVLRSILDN

[8] = target: T1, hIP6K2 (Homo sapiens, UniProt Q9UHH9); assay: hIP6K2 Adapta TR-FRET kinase assay; type: biochemical; conditions: for fold higher IC50 against hIP6K2 compared to 3: relative to compound 3; for fold higher IC50 against hIP6K2 compared to 5: relative to compound 5
T1 sequence (Q9UHH9 1-426): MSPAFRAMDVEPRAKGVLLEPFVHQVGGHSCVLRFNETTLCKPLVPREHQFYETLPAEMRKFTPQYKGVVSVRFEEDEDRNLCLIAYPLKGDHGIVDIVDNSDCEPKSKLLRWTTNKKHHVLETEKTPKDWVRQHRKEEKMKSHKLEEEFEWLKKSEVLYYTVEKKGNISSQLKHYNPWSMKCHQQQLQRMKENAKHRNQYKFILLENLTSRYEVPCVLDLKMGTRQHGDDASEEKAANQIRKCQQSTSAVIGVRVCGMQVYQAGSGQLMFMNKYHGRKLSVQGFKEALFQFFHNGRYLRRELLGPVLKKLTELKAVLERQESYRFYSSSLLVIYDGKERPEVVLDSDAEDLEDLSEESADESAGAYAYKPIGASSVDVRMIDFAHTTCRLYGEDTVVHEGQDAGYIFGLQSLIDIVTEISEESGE

O=c1c(O)c(-c2cc(O)c(O)c(O)c2)oc2cc(O)cc(O)c12 [Compound 1, Myricetin]
effect on InsP5 levels ([1]; HCT116, 2.5 µM, 3.5 hr): not significantly affected | effect on InsP6 levels ([1]; HCT116, 2.5 µM, 3.5 hr): not significantly affected | effect on InsP7 synthesis / levels ([1]; HCT116, 2.5 µM, 3.5 hr): inhibited InsP7 synthesis; also recorded: only slightly altered InsP7 levels | inhibition of IP6K [2]: inhibitor

O=c1c(O)c(-c2ccc(O)c(O)c2)oc2cc(O)cc(O)c12 [Compound 2, Quercetin]
effect on InsP7 synthesis / levels ([1]; HCT116, 2.5 µM, 3.5 hr): inhibited InsP7 synthesis | effect on InsP5 ([1]; HCT116, 2.5 µM, time course): without significantly impacting | effect on InsP6 ([1]; HCT116, 2.5 µM, time course): without significantly impacting | reduction of InsP7 levels ([1]; HCT116, 2.5 µM, time course): 50 – 70% | time of greatest diminution in cellular InsP7 content ([1]; HCT116, 2.5 µM, time course): 30 min | total DPM of InsP7 peak ([1]; HCT116, 10 μM, 3.5 h, representative HPLC, control 2160): 195 DPM | total DPM of InsP5 peak ([1]; HCT116, 10 μM, 3.5 h, representative HPLC, control 14677): 10,989 DPM | total DPM of InsP6 peak ([1]; HCT116, 10 μM, 3.5 h, representative HPLC, control 36,327): 39521 DPM | effect on InsP6 levels ([1]; HCT116, 10 µM, 3.5 hr): not affected | reduction of InsP5 levels ([1]; HCT116, 10 µM, 3.5 hr): approx. 25% | effect on InsP7 levels, dose dependence ([1]; HCT116, 1–10 µM, 3.5 hr): dose-dependent reductions in InsP7 levels | effect on InsP5 levels [3]: not affected | effect on InsP6 levels [3]: not affected | effect on InsP7 levels [3]: reduced InsP7 levels | concentration recorded in the human small intestine and colon [4]: 2500 nM | concentration in serum ([4]; even after dietary supplementation): ≤ 1000 nM | effect upon AKT activity (p-AKT T308 / total AKT) ([5]; HCT116, 2.5 µM): did not observe any statistically-significant effect | inhibition of IP6K [2]: no inhibitory effect was observed | effect upon AKT activity (p-AKT T308 / total AKT) ([6]; 3T3-L1, 2.5 µM): increased

O=c1cc(-c2ccc(O)c(O)c2)oc2cc(O)cc(O)c12 [Compound 3, Luteolin]
effect on InsP7 synthesis / levels ([1]; HCT116, 2.5 µM, 3.5 hr): inhibited InsP7 synthesis | effect on InsP5 levels [3]: not affected | effect on InsP6 levels [3]: not affected | effect on InsP7 levels [3]: reduced InsP7 levels | effect upon AKT activity (p-AKT T308 / total AKT) ([5]; HCT116, 2.5 µM): did not observe any statistically-significant effect | fold higher IC50 (reduction in inhibitory activity) against hIPMK compared to 2 [7]: 2.4- to 3 fold | effect upon AKT activity (p-AKT T308 / total AKT) ([6]; 3T3-L1, 2.5 µM): increased | fold higher IC50 against hIP6K2 compared to 2 ([8]; relative to compound 2): 1.9 fold

O=c1c(O)c(-c2ccc(O)cc2)oc2cc(O)cc(O)c12 [Compound 4, Kaempferol]
effect on InsP5 levels ([1]; HCT116, 2.5 µM, 3.5 hr): not significantly affected | effect on InsP6 levels ([1]; HCT116, 2.5 µM, 3.5 hr): not significantly affected | effect on InsP7 synthesis / levels ([1]; HCT116, 2.5 µM, 3.5 hr): inhibited InsP7 synthesis | fold higher IC50 (reduction in inhibitory activity) against hIPMK compared to 2 [7]: 2 fold | fold higher IC50 against hIP6K2 compared to 2 ([8]; relative to compound 2): 3.6 fold

O=c1cc(-c2ccc(O)cc2)oc2cc(O)cc(O)c12 [Compound 5, Apigenin]
fold higher IC50 against hIP6K2 compared to 2 ([8]; relative to compound 2): 10 fold

COc1cc(-c2oc3cc(O)cc(O)c3c(=O)c2O)ccc1O [Compound 6, Isorhamnetin]
effect on InsP5 levels ([1]; HCT116, 2.5 µM, 3.5 hr): not significantly affected | effect on InsP6 levels ([1]; HCT116, 2.5 µM, 3.5 hr): not significantly affected | effect on InsP7 synthesis / levels ([1]; HCT116, 2.5 µM, 3.5 hr): inhibited InsP7 synthesis

COc1ccc(-c2cc(=O)c3c(O)cc(O)cc3o2)cc1O [Compound 7, Diosmetin]
effect on InsP7 synthesis / levels ([1]; HCT116, 2.5 µM, 3.5 hr): inhibited InsP7 synthesis; also recorded: most effective inhibitor of InsP7 levels | effect on InsP5 ([1]; HCT116, 2.5 µM, time course): no effect | effect on InsP6 ([1]; HCT116, 2.5 µM, time course): did not significantly alter | effect on InsP7 synthesis ([1]; HCT116, 2.5 µM, time course): most sustained inhibition of InsP7 synthesis | reduction in IP6K activity ([1]; intact HCT116 cells, 2.5 µM): > 70% | effect on InsP5 levels [3]: not affected | effect on InsP6 levels [3]: not affected | effect on InsP7 levels [3]: reduced InsP7 levels | effect upon AKT activity (p-AKT T308 / total AKT) ([5]; HCT116, 2.5 µM): did not observe any statistically-significant effect | effect upon AKT activity (p-AKT T308 / total AKT) ([6]; 3T3-L1, 2.5 µM): increased

O=c1cc(-c2ccc(O)c(O)c2)oc2cccc(O)c12 [Compound 9, 5,3’,4’-Trihydroxyflavone]
fold higher IC50 against hIP6K2 compared to 3 [8]: 6 fold

COc1cc(O)c2c(=O)cc(-c3ccc(O)cc3)oc2c1 [Compound 10, Genkwanin]
fold higher IC50 against hIP6K2 compared to 5 [8]: 3 fold

COc1cc(O)c2c(=O)c(O)c(-c3ccc(O)c(O)c3)oc2c1 [Compound 11, Rhamnetin]
effect on InsP5 levels ([1]; HCT116, 2.5 µM, 3.5 hr): not significantly affected | effect on InsP6 levels ([1]; HCT116, 2.5 µM, 3.5 hr): not significantly affected | effect on InsP7 synthesis / levels ([1]; HCT116, 2.5 µM, 3.5 hr): inability of 11 to reduce InsP7 | fold higher IC50 (reduction in inhibitory activity) against hIPMK compared to 2 [7]: 6 fold | fold higher IC50 against hIP6K2 compared to 2 ([8]; relative to compound 2): 2.6 fold | fold increase in selectivity for hIP6K2 (vs hIPMK) compared to 2 ([8]; relative to compound 2): 2.4 fold

O=C1C[C@@H](c2ccc(O)c(O)c2)Oc2cc(O)cc(O)c21 [Compound 16, Eriodictyol]
fold loss of activity against hIPMK compared to 3 ([7]; relative to compound 3): > 5.5 fold | fold higher IC50 against hIP6K2 compared to 3 [8]: 19 fold

O=C1C[C@@H](c2ccc(O)cc2)Oc2cc(O)cc(O)c21 [Compound 17, Naringenin]
fold higher IC50 against hIP6K2 compared to 5 [8]: at least 4 fold

O=[N+]([O-])c1ccc(CNc2nc(NCc3cccc(C(F)(F)F)c3)nc3[nH]cnc23)cc1 [TNP, N2-(m-(trifluoromethyl)benzyl) N6-(p-nitrobenzyl)purine, reference compound]
effect upon AKT activity (p-AKT T308 / total AKT) ([5]; HCT116, 10 µM TNP): did not affect AKT activity | effect upon AKT activity (p-AKT T308 / total AKT) ([6]; 3T3-L1, 1 µM TNP): increased
